{"source": "ChEMBL document CHEMBL4340525", "about": "“Tumor-Targeted Delivery of 6-Diazo-5-oxo-l-norleucine (DON) Using Substituted Acetylated Lysine Prodrugs” (J Med Chem, 2019)", "key": {"[1]": {"assay": "Tmax in CES1-deficient C57BL/6 mouse jejunum implanted with mouse EL4 cells at 3.2 mg/kg, sc administered as single dose by LC-MS/MS analysis", "assay_type": "ADME, organism-based", "conditions": "in vivo, BLD = below limit of detection", "procedure,_shortened": "(§1)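 Male and female C57BL/6 CES1-/- mice, 6–8 weeks old, carried flank EL4 tumours from SC injection of 1 × 10^6 cells in PBS. Dosing began at about 400 mm3 mean tumour volume. Each mouse got one SC dose of 3.2 mg/kg (1 mg/kg DON equivalent) in ethanol/Tween 80/saline 5:10:85. Plasma, jejunum and tumour were taken at set times, n = 3 per time point. Prodrug and dabsyl-derivatised DON were measured by LC-MS/MS. Noncompartmental analysis: Cmax and Tmax observed, AUClast by log-linear trapezoidal rule.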"}, "[2]": {"assay": "Tmax in CES1-deficient C57BL/6 mouse plasma implanted with mouse EL4 cells at 3.2 mg/kg, sc administered as single dose by LC-MS/MS analysis", "assay_type": "ADME, organism-based", "procedure,_shortened": "as §1"}, "[3]": {"assay": "Prodrug conversion in human plasma suspended with human H69 cells assessed as 6-diazo-5-oxo-L-norleucine formation at 20 uM measured after 1 hr by LC-MS/MS analysis", "assay_type": "ADME, cell-free", "procedure,_shortened": "(§2)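 Cells were grown in RPMI 1640 with 10% FBS, washed in DPBS and resuspended in human plasma at 10 million cells/mL. After 5 min preincubation at 37 °C, compound was added at 20 µM final for 1 h. The mix was centrifuged at 10 000g and the washed pellet and plasma were quantified separately. DON was read by LC-MS/MS after dabsyl chloride derivatisation, intact prodrug directly. Standard curves were made in naive cells or plasma.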"}, "[4]": {"assay": "Cmax in CES1-deficient C57BL/6 mouse tumor implanted with mouse EL4 cells assessed as 6-diazo-5-oxo-L-norleucine level at 3.2 mg/kg, sc administered as single dose by LC-MS/MS analysis", "assay_type": "ADME, organism-based, Neoplasm", "design": "dose 3.2 mg/kg, route subcutaneous", "conditions": "in vivo", "procedure,_shortened": "as §1"}, "Cathepsin B": {"target": "Cathepsin B (Homo sapiens, UniProt P07858)", "assay": "Stability of the compound assessed as recombinant human cathepsin B-mediated compound hydrolysis by measuring parent compound remaining at 1 uM measured after 3 hrs by UHPLC-MS analysis", "assay_type": "ADME", "procedure,_shortened": "(§3)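 Compound at 1 µM was incubated at 37 °C with shaking in 50 mM MES pH 6 with 5 mM DTT. Recombinant human enzyme final levels: HDAC2 10 µg/mL, cathepsin B 1 µg/mL, cathepsin L 0.1 µg/mL, alone or cathepsins B+L combined. Aliquots were quenched in methanol with losartan at 0.25, 0.5, 1 and 3 h. Parent remaining by Q-TOF LC-MS.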"}, "[5]": {"assay": "Cmax in CES1-deficient C57BL/6 mouse jejunum implanted with mouse EL4 cells at 3.2 mg/kg, sc administered as single dose by LC-MS/MS analysis", "assay_type": "ADME, organism-based", "design": "dose 3.2 mg/kg, route subcutaneous", "conditions": "in vivo, BLD = below limit of detection", "procedure,_shortened": "as §1"}, "[6]": {"assay": "Drug level in human P493B cells suspended in human plasma assessed as tumor cell to plasma ratio by measuring 6-diazo-5-oxo-L-norleucine formation at 20 uM measured after 1 hr by LC-MS/MS analysis relative to 6-diazo-5-oxo-L-norleucine alone", "assay_type": "ADME, cell-based", "procedure,_shortened": "as §2"}, "[7]": {"assay": "Cmax in CES1-deficient C57BL/6 mouse tumor implanted with mouse EL4 cells at 3.2 mg/kg, sc administered as single dose by LC-MS/MS analysis", "assay_type": "ADME, organism-based, Neoplasm", "design": "dose 3.2 mg/kg, route subcutaneous", "conditions": "in vivo", "procedure,_shortened": "as §1"}, "[8]": {"assay": "AUC (0 to t) in CES1-deficient C57BL/6 mouse tumor implanted with mouse EL4 cells at 3.2 mg/kg, sc administered as single dose by LC-MS/MS analysis", "assay_type": "ADME, organism-based, Neoplasm", "conditions": "in vivo", "procedure,_shortened": "as §1"}, "[9]": {"assay": "Stability of the compound in wild-type C57BL/6 mouse plasma measured after 60 mins by UHPLC-MS analysis", "assay_type": "ADME, cell-free", "conditions": "1 h"}, "[10]": {"assay": "AUC (0 to t) in CES1-deficient C57BL/6 mouse plasma implanted with mouse EL4 cells assessed as 6-diazo-5-oxo-L-norleucine level at 3.2 mg/kg, sc administered as single dose by LC-MS/MS analysis", "assay_type": "ADME, organism-based", "conditions": "in vivo", "procedure,_shortened": "as §1"}, "[11]": {"assay": "Stability in mouse plasma assessed as parent compound remaining at 20 uM measured after 1 hr by LC-MS/MS analysis"}, "[12]": {"assay": "AUC (0 to t) in CES1-deficient C57BL/6 mouse tumor implanted with mouse EL4 cells assessed as 6-diazo-5-oxo-L-norleucine level at 3.2 mg/kg, sc administered as single dose by LC-MS/MS analysis", "assay_type": "ADME, organism-based, Neoplasm", "conditions": "in vivo", "procedure,_shortened": "as §1"}, "[13]": {"assay": "Cmax in CES1-deficient C57BL/6 mouse plasma implanted with mouse EL4 cells at 3.2 mg/kg, sc administered as single dose by LC-MS/MS analysis", "assay_type": "ADME, organism-based", "design": "dose 3.2 mg/kg, route subcutaneous", "procedure,_shortened": "as §1"}, "[14]": {"assay": "Stability in human plasma assessed as parent compound remaining at 20 uM measured after 1 hr by LC-MS/MS analysis"}, "[15]": {"assay": "Prodrug conversion in human P493B cells suspended in human plasma assessed as deacetylation by measuring (6a) (S)-2-{(S)-2-[(Adamantane-1-carbonyl)-amino]-6-amino-hexanoylamino}-6-diazo-5-oxo-hexanoic acid isopropyl ester formation measured after 1 hr by HRMS analysis", "assay_type": "ADME, cell-based", "procedure,_shortened": "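Metabolite identification: compound was incubated 1 h with 10 million P493B cells suspended in 1 mL human plasma. Cell pellets were collected and metabolites identified by HRMS.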"}, "[16]": {"assay": "Stability in human liver S9 fraction assessed as parent compound remaining at 1 uM measured after 1 hr by LC-MS/MS analysis", "assay_type": "ADME, subcellular", "conditions": "read-out: Stability", "procedure,_shortened": "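Human liver microsomes (0.2 mg/mL protein) or S9 fraction (0.5 mg/mL) were incubated with prodrug at 1 µM final, 37 °C, 1 h with shaking. Reactions were quenched in triplicate with three volumes acetonitrile containing losartan. Parent remaining was taken from analyte/internal-standard peak-area ratio by UHPLC-MS/MS.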"}, "[17]": {"assay": "Tmax in CES1-deficient C57BL/6 mouse jejunum implanted with mouse EL4 cells assessed as 6-diazo-5-oxo-L-norleucine level at 3.2 mg/kg, sc administered as single dose by LC-MS/MS analysis", "assay_type": "ADME, organism-based", "conditions": "in vivo", "procedure,_shortened": "as §1"}, "[18]": {"assay": "Ratio of 6-diazo-5-oxo-L-norleucine EC50 to test compound EC50 for human P493B cells", "assay_type": "functional"}, "Procathepsin L": {"target": "Procathepsin L (Homo sapiens, UniProt P07711)", "sequence (P07711 whole entry)": "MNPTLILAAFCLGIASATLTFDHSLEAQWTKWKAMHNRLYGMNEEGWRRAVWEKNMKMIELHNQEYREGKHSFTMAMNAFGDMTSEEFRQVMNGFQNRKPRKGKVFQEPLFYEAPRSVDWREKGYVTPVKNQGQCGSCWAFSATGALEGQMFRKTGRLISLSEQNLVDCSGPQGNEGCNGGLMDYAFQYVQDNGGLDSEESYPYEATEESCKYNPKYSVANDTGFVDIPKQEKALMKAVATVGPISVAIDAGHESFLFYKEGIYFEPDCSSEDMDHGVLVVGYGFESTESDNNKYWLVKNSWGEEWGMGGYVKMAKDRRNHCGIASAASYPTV", "assay": "Stability of the compound assessed as recombinant human cathepsin L-mediated compound hydrolysis by measuring parent compound remaining at 1 uM measured after 3 hrs by UHPLC-MS analysis", "assay_type": "ADME", "procedure,_shortened": "as §3"}, "[19]": {"assay": "Drug level in human P493B cells suspended in human plasma assessed as tumor cell to plasma ratio by measuring 6-diazo-5-oxo-L-norleucine formation at 20 uM measured after 1 hr by LC-MS/MS analysis", "assay_type": "ADME, cell-based", "procedure,_shortened": "as §2"}, "[20]": {"assay": "AUC in CES1-deficient C57BL/6 mouse jejunum implanted with mouse EL4 cells assessed as 6-diazo-5-oxo-L-norleucine level at 3.2 mg/kg, sc administered as single dose by LC-MS/MS analysis", "conditions": "in vivo"}, "[21]": {"assay": "Stability of the compound in wild-type C57BL/6 mouse plasma assessed as de-esterification of carboxyl ester measured after 60 mins by HRMS analysis", "assay_type": "ADME, cell-free", "conditions": "1 h"}, "[22]": {"assay": "Prodrug conversion in human plasma suspended with human DU4475 cells assessed as 6-diazo-5-oxo-L-norleucine formation at 20 uM measured after 1 hr by LC-MS/MS analysis", "assay_type": "ADME, cell-free", "procedure,_shortened": "as §2"}, "[23]": {"assay": "Tmax in CES1-deficient C57BL/6 mouse tumor implanted with mouse EL4 cells at 3.2 mg/kg, sc administered as single dose by LC-MS/MS analysis", "assay_type": "ADME, organism-based, Neoplasm", "procedure,_shortened": "as §1"}}, "data": [{"smiles": "CC(=O)NCCCC[C@H](NC(=O)C12CC3CC(CC(C3)C1)C2)C(=O)N[C@@H](CCC(=O)C=[N+]=[N-])C(=O)OC(C)C", "values": [{"measurement": "Tmax", "setting": "[1]", "result": "Bld"}, {"measurement": "Tmax", "setting": "[2]", "result": 15, "unit": "min"}, {"measurement": "Drug metabolism", "setting": "[3]", "result": "0.25 to 0.5", "unit": "µM"}, {"measurement": "Cmax", "setting": "[4]", "result": 1.55, "unit": "nmol/g"}, {"measurement": "Stability", "setting": "Cathepsin B", "result": 64, "unit": "%"}, {"measurement": "Cmax", "setting": "[5]", "result": "Bld"}, {"measurement": "fold change (FC)", "setting": "[6]", "result": 55}, {"measurement": "Cmax", "setting": "[7]", "result": 0.05, "unit": "nmol/g"}, {"measurement": "AUCt", "setting": "[8]", "result": 0.03, "unit": "nmol·h/g"}, {"measurement": "Stability", "setting": "[9]", "result": "Unstable"}, {"measurement": "AUCt", "setting": "[10]", "result": 1.06, "unit": "µM·h"}, {"measurement": "Stability", "setting": "[11]", "result": 0, "unit": "%"}, {"measurement": "AUCt", "setting": "[12]", "result": 5.07, "unit": "nmol·h/g"}, {"measurement": "Cmax", "setting": "[13]", "result": 820, "unit": "nM"}, {"measurement": "Stability", "setting": "[14]", "result": 107, "unit": "%"}, {"measurement": "Drug metabolism", "setting": "[15]", "result": "Metabolite_Detected"}, {"measurement": "remaining at 1 h, 1 µM", "setting": "[16]", "result": 100, "unit": "%"}, {"measurement": "Tmax", "setting": "[17]", "result": 30, "unit": "min"}, {"measurement": "Ratio EC50", "setting": "[18]", "result": 2}, {"measurement": "Stability", "setting": "Procathepsin L", "result": 36, "unit": "%"}, {"measurement": "Ratio", "setting": "[19]", "result": 22}, {"measurement": "AUC", "setting": "[20]", "result": 0.45, "unit": "nmol·h/g"}, {"measurement": "Stability", "setting": "[21]", "result": "Unstable"}, {"measurement": "Drug metabolism", "setting": "[22]", "result": "0.25 to 0.5", "unit": "µM"}, {"measurement": "Tmax", "setting": "[23]", "result": 30, "unit": "min"}]}]}
